Data: article PMC4869831 (Nature structural & molecular biology, 2011)

How the values were obtained:
IGF-IR = conditions: equally potent on both kinases in vitro; cited from earlier work
ATR = ATR (Mus musculus, UniProt Q9JKK8); assay type: cell-based; conditions: increasing doses of caffeine
Summary of the method: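 3T3 TopBP1-ER mouse cells (15000/well) were plated the day before on gelatine-coated wells. Graded caffeine doses were added for 15 min at 37 °C, then 4-OHT for 60 min at 37 °C. Cells were paraformaldehyde-fixed and stained for γH2AX by immunofluorescence. Automated 10x imaging gave mean γH2AX per DAPI-masked nucleus from ≥300 cells/well. Values were normalized to no-4-OHT (min) and 4-OHT-only (max) controls. Error bars s.d.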

Sequence of ATR (Q9JKK8 whole entry): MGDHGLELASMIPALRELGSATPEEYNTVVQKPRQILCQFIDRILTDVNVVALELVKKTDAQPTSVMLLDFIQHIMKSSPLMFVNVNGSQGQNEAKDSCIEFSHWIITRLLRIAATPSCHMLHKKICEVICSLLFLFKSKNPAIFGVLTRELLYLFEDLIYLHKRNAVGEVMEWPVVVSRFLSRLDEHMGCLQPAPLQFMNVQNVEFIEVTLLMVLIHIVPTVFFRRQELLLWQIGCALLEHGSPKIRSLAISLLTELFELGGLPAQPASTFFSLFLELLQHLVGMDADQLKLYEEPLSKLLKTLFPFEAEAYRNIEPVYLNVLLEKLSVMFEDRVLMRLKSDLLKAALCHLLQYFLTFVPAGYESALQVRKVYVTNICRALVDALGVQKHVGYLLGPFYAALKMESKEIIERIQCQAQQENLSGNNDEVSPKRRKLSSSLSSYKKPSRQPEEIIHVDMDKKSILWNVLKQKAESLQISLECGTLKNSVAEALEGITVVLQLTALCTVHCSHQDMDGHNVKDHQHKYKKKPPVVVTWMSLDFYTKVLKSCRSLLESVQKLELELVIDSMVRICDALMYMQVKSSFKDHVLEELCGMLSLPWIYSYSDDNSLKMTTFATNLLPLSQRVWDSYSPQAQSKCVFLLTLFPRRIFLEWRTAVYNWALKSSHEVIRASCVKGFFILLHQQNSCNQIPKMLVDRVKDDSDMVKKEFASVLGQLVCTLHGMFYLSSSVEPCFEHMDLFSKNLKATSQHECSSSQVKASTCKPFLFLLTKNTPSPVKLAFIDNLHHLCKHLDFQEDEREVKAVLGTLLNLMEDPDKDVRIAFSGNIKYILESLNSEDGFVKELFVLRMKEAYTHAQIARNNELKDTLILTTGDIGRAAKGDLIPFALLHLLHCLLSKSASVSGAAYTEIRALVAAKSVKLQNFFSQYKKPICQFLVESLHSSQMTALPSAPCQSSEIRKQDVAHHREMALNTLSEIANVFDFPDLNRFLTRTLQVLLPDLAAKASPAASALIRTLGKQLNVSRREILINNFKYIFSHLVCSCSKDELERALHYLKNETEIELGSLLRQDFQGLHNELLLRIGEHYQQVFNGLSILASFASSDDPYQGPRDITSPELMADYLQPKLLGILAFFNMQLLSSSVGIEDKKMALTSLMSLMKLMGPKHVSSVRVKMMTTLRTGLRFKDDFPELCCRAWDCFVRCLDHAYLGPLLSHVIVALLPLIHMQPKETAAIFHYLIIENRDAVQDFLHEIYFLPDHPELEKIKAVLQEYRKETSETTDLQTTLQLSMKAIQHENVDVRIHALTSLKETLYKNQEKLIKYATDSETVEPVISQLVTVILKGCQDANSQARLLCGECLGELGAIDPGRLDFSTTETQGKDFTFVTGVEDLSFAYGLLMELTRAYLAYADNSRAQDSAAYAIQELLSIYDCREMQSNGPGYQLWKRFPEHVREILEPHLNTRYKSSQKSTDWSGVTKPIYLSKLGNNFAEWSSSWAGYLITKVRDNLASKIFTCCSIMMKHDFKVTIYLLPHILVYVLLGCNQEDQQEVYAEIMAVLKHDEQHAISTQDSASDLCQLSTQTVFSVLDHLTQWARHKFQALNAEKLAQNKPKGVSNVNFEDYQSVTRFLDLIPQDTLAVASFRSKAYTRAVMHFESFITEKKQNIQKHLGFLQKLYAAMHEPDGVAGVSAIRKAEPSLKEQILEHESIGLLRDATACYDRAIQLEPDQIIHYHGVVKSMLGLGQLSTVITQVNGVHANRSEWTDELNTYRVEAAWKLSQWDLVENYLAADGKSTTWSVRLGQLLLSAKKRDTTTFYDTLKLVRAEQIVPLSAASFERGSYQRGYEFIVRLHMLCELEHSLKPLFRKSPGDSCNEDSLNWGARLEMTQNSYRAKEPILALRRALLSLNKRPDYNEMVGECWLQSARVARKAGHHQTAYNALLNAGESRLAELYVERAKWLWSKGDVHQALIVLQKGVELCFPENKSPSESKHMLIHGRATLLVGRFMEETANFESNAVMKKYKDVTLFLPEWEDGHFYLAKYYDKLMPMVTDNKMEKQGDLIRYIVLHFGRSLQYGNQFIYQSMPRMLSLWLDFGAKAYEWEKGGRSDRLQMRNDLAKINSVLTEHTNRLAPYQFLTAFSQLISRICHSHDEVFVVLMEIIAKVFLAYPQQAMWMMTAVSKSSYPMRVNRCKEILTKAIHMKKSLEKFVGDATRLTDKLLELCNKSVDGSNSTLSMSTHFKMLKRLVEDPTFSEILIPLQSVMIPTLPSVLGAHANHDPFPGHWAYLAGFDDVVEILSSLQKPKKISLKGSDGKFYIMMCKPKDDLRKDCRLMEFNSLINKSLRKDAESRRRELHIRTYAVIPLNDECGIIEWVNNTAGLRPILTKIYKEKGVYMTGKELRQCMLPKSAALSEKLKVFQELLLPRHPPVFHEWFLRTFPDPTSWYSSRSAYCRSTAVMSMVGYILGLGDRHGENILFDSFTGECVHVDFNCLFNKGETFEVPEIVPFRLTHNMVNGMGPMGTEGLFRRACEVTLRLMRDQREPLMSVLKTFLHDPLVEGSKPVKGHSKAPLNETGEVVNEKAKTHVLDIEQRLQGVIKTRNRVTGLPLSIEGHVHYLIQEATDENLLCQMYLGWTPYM

## Nc1ncnc2c1c(-c1cccc(OCc3ccccc3)c1)cn2[C@H]1C[C@@H](CN2CCC2)C1 [NVP-AEW541]
IGF-IR
  selectivity against IGF-IR vs InsR in cellulo: 26 fold

## Cn1c(=O)c2c(ncn2C)n(C)c1=O [Caffeine]
ATR
  nuclear γH2AX signal induced by 4-OHT: stepwise decrease in the γH2AX signal
